# Experimental data taken from ChEMBL document CHEMBL1125228, “A 3-D model for 5-HT1A-receptor agonists based on stereoselective methyl-substituted and conformationally restricted analogues of 8-hydroxy-2-(dipropylamino)tetralin” (J Med Chem, 1991).
# “And” between values parts separate entries of the source, which are not always exact repeats. Identical values can stand only once.
# Key:
# Rattus norvegicus [1] = assay: In vivo accumulation of DOPA in striatum of rat brain at a dose of 3.2 umol/kg.; assay type: functional
# Procedure, shortened: (§1)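 Rats, reserpine-pretreated (5 mg/kg, i.e. 9 μmol/kg sc, 6 h before) or nonpretreated, given test hydrochloride sc in the neck (injection volume 5 mL/kg). Decarboxylase inhibitor NSD 1015 (100 mg/kg ip or 60 mg/kg sc) given 30 min later; decapitation after another 30 min. Brain dissected on ice into striatum, limbic system, hemispheres, brain stem. Homogenized in 0.1 M perchloric acid with α-methyl-DOPA internal standard; DOPA measured by ion-pair reversed-phase HPLC with electrochemical detection.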
# Rattus norvegicus [2] = assay: In vivo accumulation of 5-HTP in brain stem of rat brain at a dose of 0.32 umol/kg.; assay type: functional
# Procedure, shortened: (§2)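 Hydrochlorides given sc in the neck (5 mL/kg) to rats, either untreated or reserpine-pretreated (5 mg/kg sc, 6 h before). Decarboxylase inhibitor NSD 1015 (100 mg/kg ip or 60 mg/kg sc) given 30 min later; rats decapitated after another 30 min. Striatum, limbic system, hemispheres and brain stem dissected on ice and homogenized in 0.1 M perchloric acid with α-methyl-DOPA internal standard. DOPA, DA, 5-HTP and 5-HT measured by ion-pair reversed-phase HPLC with electrochemical detection.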
# Rattus norvegicus [3] = assay: In vivo accumulation of 5-HTP in hemisphere of rat brain at a dose of 1 umol/kg.; assay type: functional; procedure, shortened: as §2
# Rattus norvegicus [4] = assay: In vivo accumulation of 5-HT in limbic of rat brain at a dose of 0.32 umol/kg.; assay type: functional; procedure, shortened: as §2
# Rattus norvegicus [5] = assay: In vivo accumulation of 5-HT in limbic of rat brain at a dose of 1 umol/kg.; assay type: functional; procedure, shortened: as §2
# Rattus norvegicus [6] = assay: In vivo accumulation of DOPA in hemisphere of rat brain at a dose of 3.2 umol/kg.; assay type: functional; procedure, shortened: as §1
# Rattus norvegicus [7] = assay: In vivo accumulation of DOPA in limbic of rat brain at a dose of 1 umol/kg.; assay type: functional; procedure, shortened: as §1
# Rattus norvegicus [8] = assay: In vivo accumulation of 5-HTP in brain stem of rat brain at a dose of 3.2 umol/kg.; assay type: functional; procedure, shortened: as §2
# Rattus norvegicus [9] = assay: In vivo accumulation of DOPA in hemisphere of rat brain at a dose of 0.32 umol/kg.; assay type: functional; procedure, shortened: as §1
# Rattus norvegicus [10] = assay: In vivo accumulation of 5-HTP in striatum of rat brain at a dose of 0.32 umol/kg.; assay type: functional; procedure, shortened: as §2
# Rattus norvegicus [11] = assay: In vivo accumulation of DA in striatum of rat brain at a dose of 1 umol/kg.; assay type: functional; procedure, shortened: as §2
# Rattus norvegicus [12] = assay: In vivo accumulation of DOPA in striatum of rat brain at a dose of 1 umol/kg.; assay type: functional; procedure, shortened: as §1
# Rattus norvegicus [13] = assay: In vivo accumulation of DOPA in brain stem of rat brain at a dose of 3.2 umol/kg.; assay type: functional; procedure, shortened: as §2
# Rattus norvegicus [14] = assay: In vivo accumulation of DOPA in striatum of rat brain at a dose of 0.32 umol/kg.; assay type: functional; procedure, shortened: as §1
# Rattus norvegicus [15] = assay: In vivo accumulation of 5-HT in striatum of rat brain at a dose of 3.2 umol/kg.; assay type: functional; procedure, shortened: as §2
# Rattus norvegicus [16] = assay: In vivo accumulation of 5-HTP in hemisphere of rat brain at a dose of 0.32 umol/kg.; assay type: functional; procedure, shortened: as §2
# Rattus norvegicus [17] = assay: In vivo accumulation of DA in striatum of rat brain at a dose of 3.2 umol/kg.; assay type: functional; procedure, shortened: as §2
# Rattus norvegicus [18] = assay: In vivo accumulation of 5-HT in striatum of rat brain at a dose of 1 umol/kg.; assay type: functional; procedure, shortened: as §2
# Rattus norvegicus [19] = assay: In vivo accumulation of 5-HT in limbic of rat brain at a dose of 3.2 umol/kg.; assay type: functional; procedure, shortened: as §2
# Rattus norvegicus [20] = assay: In vivo accumulation of DOPA in limbic of rat brain at a dose of 0.32 umol/kg.; assay type: functional; procedure, shortened: as §1
# Rattus norvegicus [21] = assay: In vivo accumulation of 5-HTP in striatum of rat brain at a dose of 3.2 umol/kg.; assay type: functional; procedure, shortened: as §2
# Rattus norvegicus [22] = assay: In vivo accumulation of DOPA in brain stem of rat brain at a dose of 0.32 umol/kg.; assay type: functional; procedure, shortened: as §2
# Rattus norvegicus [23] = assay: In vivo accumulation of 5-HTP in striatum of rat brain at a dose of 1 umol/kg.; assay type: functional; procedure, shortened: as §2
# Rattus norvegicus [24] = assay: In vivo accumulation of DOPA in brain stem of rat brain at a dose of 1 umol/kg.; assay type: functional; procedure, shortened: as §2
# Rattus norvegicus [25] = assay: In vivo accumulation of 5-HTP in hemisphere of rat brain at a dose of 3.2 umol/kg.; assay type: functional; procedure, shortened: as §2
# Rattus norvegicus [26] = assay: In vivo accumulation of DOPA in limbic of rat brain at a dose of 3.2 umol/kg.; assay type: functional; procedure, shortened: as §1
# Rattus norvegicus [27] = assay: In vivo accumulation of DA in striatum of rat brain at a dose of 0.32 umol/kg.; assay type: functional; procedure, shortened: as §2
# Rattus norvegicus [28] = assay: In vivo accumulation of 5-HTP in limbic of rat brain at a dose of 3.2 umol/kg.; assay type: functional; procedure, shortened: as §2
# Rattus norvegicus [29] = assay: In vivo accumulation of 5-HT in striatum of rat brain at a dose of 0.32 umol/kg.; assay type: functional; procedure, shortened: as §2
# Rattus norvegicus [30] = assay: In vivo accumulation of 5-HTP in brain stem of rat brain at a dose of 1 umol/kg.; assay type: functional; procedure, shortened: as §2
# Rattus norvegicus [31] = assay: In vivo accumulation of 5-HTP in limbic of rat brain at a dose of 0.32 umol/kg.; assay type: functional; procedure, shortened: as §2
# Rattus norvegicus [32] = assay: In vivo accumulation of 5-HTP in limbic of rat brain at a dose of 1 umol/kg.; assay type: functional; procedure, shortened: as §2
# Rattus norvegicus [33] = assay: In vivo accumulation of DA in striatum of rat brain at a dose of 0.1 umol/kg.; assay type: functional; procedure, shortened: as §2
# Rattus norvegicus [34] = assay: In vivo accumulation of 5-HT in striatum of rat brain at a dose of 0.1 umol/kg.; assay type: functional; procedure, shortened: as §2
# Rattus norvegicus [35] = assay: In vivo accumulation of DOPA in striatum of rat brain at a dose of 0.1 umol/kg.; assay type: functional; procedure, shortened: as §1
# Rattus norvegicus [36] = assay: In vivo accumulation of 5-HTP in striatum of rat brain at a dose of 0.1 umol/kg.; assay type: functional; procedure, shortened: as §2
# Rattus norvegicus [37] = assay: In vivo accumulation of 5-HTP in brain stem of rat brain at a dose of 0.1 umol/kg.; assay type: functional; procedure, shortened: as §2
# Rattus norvegicus [38] = assay: In vivo accumulation of DOPA in hemisphere of rat brain at a dose of 0.1 umol/kg.; assay type: functional; procedure, shortened: as §1
# Rattus norvegicus [39] = assay: In vivo accumulation of 5-HTP in limbic of rat brain at a dose of 0.1 umol/kg.; assay type: functional; procedure, shortened: as §2
# Rattus norvegicus [40] = assay: In vivo accumulation of 5-HT in limbic of rat brain at a dose of 0.1 umol/kg.; assay type: functional, Limbic system; procedure, shortened: as §2
# Rattus norvegicus [41] = assay: In vivo accumulation of DOPA in brain stem of rat brain at a dose of 0.1 umol/kg.; assay type: functional; procedure, shortened: as §2
# Rattus norvegicus [42] = assay: In vivo accumulation of DOPA in limbic of rat brain at a dose of 0.1 umol/kg.; assay type: functional; procedure, shortened: as §1
# Rattus norvegicus [43] = assay: In vivo accumulation of 5-HTP in hemisphere of rat brain at a dose of 0.1 umol/kg.; assay type: functional; procedure, shortened: as §2
structure (smiles),measurement,setting,value
CCCN1CCC[C@@H]2c3c(O)cccc3CC[C@H]21,Control,Rattus norvegicus [1],99.6%
same,Control,Rattus norvegicus [2],76.1%
same,Control,Rattus norvegicus [3],51.9%
same,Control,Rattus norvegicus [4],108.1%
same,Control,Rattus norvegicus [5],119.3%
same,Control,Rattus norvegicus [6],119%
same,Control,Rattus norvegicus [7],85.5% and 95.2%
same,Control,Rattus norvegicus [8],59.9%
same,Control,Rattus norvegicus [9],111%
same,Control,Rattus norvegicus [10],69.9%
same,Control,Rattus norvegicus [11],129.5%
same,Control,Rattus norvegicus [12],116.2%
same,Control,Rattus norvegicus [13],125.1%
same,Control,Rattus norvegicus [14],109.4%
same,Control,Rattus norvegicus [15],128.8%
same,Control,Rattus norvegicus [16],70.9%
same,Control,Rattus norvegicus [17],120.2%
same,Control,Rattus norvegicus [18],113.2%
same,Control,Rattus norvegicus [19],144.1%
same,Control,Rattus norvegicus [20],91.1% and 114.1%
same,Control,Rattus norvegicus [21],34%
same,Control,Rattus norvegicus [22],87%
same,Control,Rattus norvegicus [23],56.3%
same,Control,Rattus norvegicus [24],102.9%
same,Control,Rattus norvegicus [25],50.6%
same,Control,Rattus norvegicus [26],111.4% and 118.2%
same,Control,Rattus norvegicus [27],110.6%
same,Control,Rattus norvegicus [28],50.3%
same,Control,Rattus norvegicus [29],107.1%
same,Control,Rattus norvegicus [30],65.3%
same,Control,Rattus norvegicus [31],85.1%
same,Control,Rattus norvegicus [32],58.5%
CCCN1CCC[C@H]2c3c(O)cccc3CC[C@@H]21,Control,Rattus norvegicus [2],70.7%
same,Control,Rattus norvegicus [3],43%
same,Control,Rattus norvegicus [4],138.1%
same,Control,Rattus norvegicus [33],123.1%
same,Control,Rattus norvegicus [34],98.1%
same,Control,Rattus norvegicus [5],170.1%
same,Control,Rattus norvegicus [35],109.3%
same,Control,Rattus norvegicus [7],107.3% and 111%
same,Control,Rattus norvegicus [9],114%
same,Control,Rattus norvegicus [36],55.3%
same,Control,Rattus norvegicus [10],51.5%
same,Control,Rattus norvegicus [11],115.8%
same,Control,Rattus norvegicus [12],117.6%
same,Control,Rattus norvegicus [14],113.6%
same,Control,Rattus norvegicus [16],60.8%
same,Control,Rattus norvegicus [18],134.9%
same,Control,Rattus norvegicus [37],90.8%
same,Control,Rattus norvegicus [20],115.9% and 107.8%
same,Control,Rattus norvegicus [22],110.1%
same,Control,Rattus norvegicus [38],97%
same,Control,Rattus norvegicus [23],44.7%
same,Control,Rattus norvegicus [39],85.1%
same,Control,Rattus norvegicus [40],126.7%
same,Control,Rattus norvegicus [24],133.3%
same,Control,Rattus norvegicus [27],108.2%
same,Control,Rattus norvegicus [41],93.2%
same,Control,Rattus norvegicus [29],81.6%
same,Control,Rattus norvegicus [30],61.1%
same,Control,Rattus norvegicus [42],95.9% and 124.5%
same,Control,Rattus norvegicus [31],69.7%
same,Control,Rattus norvegicus [43],74.7%
same,Control,Rattus norvegicus [32],52.3%
